# Source: ChEMBL document CHEMBL1150117, “Two new subergane-based sesquiterpenes from a Taiwanese Gorgonian coral Subergorgia suberosa” (2002)
# Assays:
# [1] = test system: KB; assay: Cytotoxicity against human KB cells after 4 hrs by MTT assay; format: functional; conditions: read-out: ED50 (the source's name)
# Outline: (§1)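 KB and HeLa cells from ATCC; growth inhibition read by MTT colorimetric method; ED50 in μg/mL.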
# [2] = test system: HeLa; assay: Cytotoxicity against human HeLa cells after 4 hrs by MTT assay; format: functional; conditions: read-out: ED50 (the source's name); outline: as §1
Structure (SMILES),EC50 [1],EC50 [2]
COC(=O)C1=C[C@@]2(C)CC[C@@H]3[C@@H](C)CC(=O)[C@@]32[C@@H]1C [SUBERGORGIC ACID METHYL ESTER],4.3 µg/mL,
CC(=O)O[C@H]1C[C@H](C)[C@H]2CC[C@]3(C)C=C(C(=O)O)[C@@H](C)[C@]123,> 10 µg/mL,> 10 µg/mL
C[C@@H]1C(CO)=C[C@@]2(C)CC[C@@H]3[C@@H](C)CC[C@@]132 [SUBERGORGIOL],> 10 µg/mL,> 10 µg/mL
C[C@@H]1CC(=O)[C@@]23[C@@H](C)C(C(=O)O)=C[C@]2(C)CC[C@@H]13 [SUBERGORGIC ACID],> 10 µg/mL,> 10 µg/mL
C[C@@H]1C(C(=O)O)=C[C@@]2(C)CC[C@@H]3[C@@H](C)C[C@H](O)[C@@]132,> 10 µg/mL,> 10 µg/mL
COC(=O)C1=C[C@@]2(C)CC[C@@H]3[C@@H](C)C[C@H](OC(C)=O)[C@@]32[C@@H]1C,> 10 µg/mL,> 10 µg/mL
